Experimental findings from ChEMBL document CHEMBL4152390, “Discovery of the First-in-Class Dual Histone Deacetylase-Proteasome Inhibitor” (J Med Chem, 2018) are described below.

A word on the IC50: it is the point on the concentration scale where inhibition reaches its midpoint. A higher IC50 goes with lower potency.

The target in assay [1] is T1, Protein deacetylase HDAC6 (Homo sapiens) (UniProt Q9UBN7).
T1 sequence (whole entry): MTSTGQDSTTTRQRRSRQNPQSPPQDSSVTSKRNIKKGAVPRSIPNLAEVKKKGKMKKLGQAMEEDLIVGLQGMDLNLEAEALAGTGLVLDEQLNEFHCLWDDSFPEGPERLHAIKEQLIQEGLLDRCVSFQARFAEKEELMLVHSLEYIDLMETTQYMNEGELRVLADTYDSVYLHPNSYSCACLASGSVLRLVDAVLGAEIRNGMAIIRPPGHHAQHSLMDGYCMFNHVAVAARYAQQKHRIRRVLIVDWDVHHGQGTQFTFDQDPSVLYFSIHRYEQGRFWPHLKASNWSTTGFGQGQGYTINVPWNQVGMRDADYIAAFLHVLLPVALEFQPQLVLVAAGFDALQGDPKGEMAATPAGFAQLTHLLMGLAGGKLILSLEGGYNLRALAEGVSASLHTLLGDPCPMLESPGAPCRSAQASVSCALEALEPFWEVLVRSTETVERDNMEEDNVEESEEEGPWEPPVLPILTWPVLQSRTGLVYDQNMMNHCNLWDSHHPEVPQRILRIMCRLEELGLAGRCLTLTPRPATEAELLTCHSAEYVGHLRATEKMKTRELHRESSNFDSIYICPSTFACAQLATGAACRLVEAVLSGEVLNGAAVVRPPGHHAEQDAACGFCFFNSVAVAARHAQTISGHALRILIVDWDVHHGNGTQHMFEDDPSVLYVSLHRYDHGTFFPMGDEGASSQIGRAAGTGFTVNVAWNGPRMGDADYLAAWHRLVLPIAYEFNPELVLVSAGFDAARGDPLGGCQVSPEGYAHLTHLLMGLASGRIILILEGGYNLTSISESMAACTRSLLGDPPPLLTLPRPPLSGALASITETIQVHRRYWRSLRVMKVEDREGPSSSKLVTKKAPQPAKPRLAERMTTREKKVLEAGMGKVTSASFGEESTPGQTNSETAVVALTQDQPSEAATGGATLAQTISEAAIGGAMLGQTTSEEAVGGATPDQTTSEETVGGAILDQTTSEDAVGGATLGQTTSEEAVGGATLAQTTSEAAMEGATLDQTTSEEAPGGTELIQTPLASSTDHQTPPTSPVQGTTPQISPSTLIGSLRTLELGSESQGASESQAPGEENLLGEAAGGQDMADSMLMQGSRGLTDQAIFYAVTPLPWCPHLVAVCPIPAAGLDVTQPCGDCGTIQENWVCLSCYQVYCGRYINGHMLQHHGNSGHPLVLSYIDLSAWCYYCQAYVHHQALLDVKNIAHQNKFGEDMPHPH
Put plainly: Inhibition of HDAC6 in human HL60 cells assessed as increase in acetyl-alpha tubulin expression at 0.1 to 10 uM after 24 hrs by immunoblot assay. The assay is classed as cell-based. The gist of the method:
(§1)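 Cells exposed for 24 h at indicated concentrations; lysates immunoblotted for acetyl-α-tubulin, acetyl-histone H3, PARP, with GAPDH as loading control.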

Assay [2] addresses T1, Protein deacetylase HDAC6 (Homo sapiens). Put plainly: Inhibition of HDAC6 in human SEM cells assessed as increase in acetyl-alpha tubulin expression at 0.1 to 10 uM after 24 hrs by immunoblot assay. Type of assay: cell-based. The gist of the method: as §1
Assay [3] shares this target. Description: Inhibition of HDAC6 in imatinib-resistant human SUP-B15 cells assessed as increase in acetyl-alpha tubulin expression at 0.1 to 10 uM after 24 hrs by immunoblot assay. The assay is classed as cell-based. An outline of the steps: as §1
(In general: In western blotting, separated proteins are transferred to a membrane and probed.)

Assay [4] has the same target. Description: Inhibition of HDAC6 in human HL60 cells assessed as increase in acetyl-histone H3 expression at 0.1 to 10 uM after 24 hrs by immunoblot assay. The assay is classed as cell-based. The gist of the method:
as §1

The target is the same in assay [5]. Description: Inhibition of HDAC6 in human SEM cells assessed as increase in acetyl-histone H3 expression at 0.1 to 10 uM after 24 hrs by immunoblot assay. The assay is classed as cell-based. An outline of the steps:
as §1

Assay [6] has the same target. Description: Inhibition of HDAC6 in imatinib-resistant human SUP-B15 cells assessed as increase in acetyl-histone H3 expression at 0.1 to 10 uM after 24 hrs by immunoblot assay. Type of assay: cell-based. An outline of the steps:
as §1

Assay [7] addresses T2, Proteasome Macropain subunit MB1 (Homo sapiens, UniProt P28074).
T2 sequence (P28074 whole entry): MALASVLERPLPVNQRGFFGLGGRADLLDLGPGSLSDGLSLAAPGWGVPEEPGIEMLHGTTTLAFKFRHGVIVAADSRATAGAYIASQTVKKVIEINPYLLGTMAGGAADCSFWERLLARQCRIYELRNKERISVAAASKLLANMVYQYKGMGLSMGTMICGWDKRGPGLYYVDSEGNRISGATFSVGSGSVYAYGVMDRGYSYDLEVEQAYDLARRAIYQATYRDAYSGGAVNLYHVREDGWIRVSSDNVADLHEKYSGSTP
Put plainly: Inhibition of chymotrypsin-like activity of 20S proteasome in human HL60 cells using Suc-LLVY aminoluciferin as substrate after 2 hrs by proteasome-Glo assay. The assay is classed as cell-based.

Assay [8] addresses T2, Proteasome Macropain subunit MB1. Description: Inhibition of chymotrypsin-like activity of 20S proteasome in human SEM cells using Suc-LLVY aminoluciferin as substrate after 2 hrs by proteasome-Glo assay. Type of assay: cell-based.
For assay [9] the target is unchanged. Description: Inhibition of chymotrypsin-like activity of 20S proteasome in imatinib-resistant human SUP-B15 cells using Suc-LLVY aminoluciferin as substrate after 2 hrs by proteasome-Glo assay. Type of assay: cell-based.
A further assay deals with HL-60. Description: Cytotoxicity against human HL60 cells after 72 hrs by CellTiter-Glo luminescent cell viability assay. The assay is classed as functional, cell-based. The conditions noted are these: HL-60, 72 h. (Cellular ATP, detected with luciferase, serves as a proxy for viable cell number.)
In assay [10] the test system is SEM cells. Description: Cytotoxicity against human SEM cells after 72 hrs by CellTiter-Glo luminescent cell viability assay. The assay is classed as functional, cell-based. An outline of the steps: (§2)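 Inhibitors dispensed in increasing concentrations (50 nM–25 μM) and cells exposed 72 h. Viability read by ATP-dependent luminescence (CellTiter-Glo). Raw data normalized to controls. IC50 obtained by sigmoid dose–response fit with non-linear regression.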

In assay [11] the test system is KCL-22. Put plainly: Cytotoxicity against human KCL22 cells after 72 hrs by CellTiter-Glo luminescent cell viability assay. Type of assay: functional, cell-based. Conditions: KCL-22, 72 h. An outline of the steps: as §2
Assay [12] deals with SUP-B15. Description: Cytotoxicity against imatinib-resistant human SUP-B15 cells after 72 hrs by CellTiter-Glo luminescent cell viability assay. Type of assay: functional, cell-based. Conditions: SUP-B15, 72 h.
Assay [13] has as its system KCL-22. Put plainly: Cytotoxicity against imatinib-resistant human KCL22 cells after 72 hrs by CellTiter-Glo luminescent cell viability assay. Type of assay: functional, cell-based. Conditions: KCL-22, 72 h. An outline of the steps: as §2
The nature of assay [14]: Cytotoxicity against human RPMI18226 cells after 72 hrs by CellTiter-Glo luminescent cell viability assay. The assay is classed as functional, cell-based. Conditions: RPMI18226, 72 h.
Assay [15] in a line: Cytotoxicity against human BCP-ALL cells derived from patient 1 after 72 hrs by CellTiter-Glo luminescent cell viability assay. The assay is classed as functional, cell-based.
Assay [16] in a line: Cytotoxicity against human BCP-ALL cells derived from patient 2 after 72 hrs by CellTiter-Glo luminescent cell viability assay. The assay is classed as functional, cell-based. The gist of the method: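 Compounds dispensed digitally at increasing concentrations, 50 nM–25 μM; viability read by CellTiter-Glo luminescence after 72 h. Raw data normalized to controls, IC50 from sigmoid dose curve by non-linear regression. Patient samples: primary cells from newly diagnosed or relapsed patients, cultured in stem cell expansion or mononuclear cell medium.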

Assay [17] in a line: Cytotoxicity against human BCP-ALL cells derived from patient 3 after 72 hrs by CellTiter-Glo luminescent cell viability assay. The assay is classed as functional, cell-based.
A short description of assay [18]: Cytotoxicity against human BCP-ALL cells derived from patient 4 after 72 hrs by CellTiter-Glo luminescent cell viability assay. The assay is classed as functional, cell-based.
Another assay has as its system PBMC. Put plainly: cells. Conditions: Homo sapiens, 72 h. Type of assay: ADME, cell-based.
Assay [19] relates to SEM cells. Description: Antiproliferative activity against human SEM cells at IC50 to 2 times IC50 after 24 to 72 hrs by trypan exclusion method. The assay is classed as functional, cell-based.
Assay [20] addresses T1, Protein deacetylase HDAC6 (Homo sapiens). The conditions noted are these: 0.1 to 10 uM.
The target is the same in assay [21]. Conditions: SEM, 0.1 to 10 uM.
For assay [22] the target is unchanged. The conditions noted are these: SUP-B15, 0.1 to 10 uM.
Assay [23] has the same target. The conditions noted are these: SEM, 1.6 uM.
Assay [24] deals with SEM cells. Description: Inhibition of proteasome in human SEM cells assessed as increase in aggresome accumulation at 3 uM after 18 hrs by fluorescence microscopic method. The assay is classed as cell-based. The gist of the method:
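SEM cells exposed for 18 h, then labeled with a proteostat aggresome detection kit with DNA counterstain per kit guidelines; aggresomes imaged by fluorescence microscopy with a 63X objective.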

Assay [25] concerns SEM cells. Description: Inhibition of proteasome in human SEM cells assessed as increase in aggresome accumulation at 3 uM after 18 hrs by FACS analysis. Type of assay: cell-based. An outline of the steps: (§3)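 Cells treated 18 h, then stained with a proteostat aggresome dye plus DNA stain. Imaged by fluorescence microscopy (63X objective) or analysed by FACS, with aggresome propensity factor from relative mean fluorescence intensity.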
(Flow cytometry measures light scatter and fluorescence of single cells or particles in a stream.)

For a further assay, the species on record is Homo sapiens. Put plainly: Inhibition of proteasome in human HL60 cells assessed as increase in cleaved PARP expression at 1 to 100 nM after 24 hrs by immunoblot assay. The assay is classed as cell-based. The gist of the method:
as §1

Assay [26] has as its system SEM cells. Description: Inhibition of proteasome in human SEM cells assessed as increase in cleaved PARP expression at 1 to 100 nM after 24 hrs by immunoblot assay. Type of assay: cell-based. The gist of the method: (§4)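 Cells treated with compounds for 24 h; lysates immunoblotted for PARP alongside acetyl-α-tubulin, acetyl-histone H3 and GAPDH.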
In assay [27] the test system is SUP-B15. Put plainly: Inhibition of proteasome in imatinib-resistant human SUP-B15 cells assessed as increase in cleaved PARP expression at 1 to 100 nM after 24 hrs by immunoblot assay. Type of assay: cell-based. An outline of the steps:
as §4

The test system of assay [28] is SEM cells. Put plainly: Inhibition of proteasome in human SEM cells assessed as increase in aggresome accumulation at 10 nM after 18 hrs by fluorescence microscopic method. Type of assay: cell-based. The gist of the method:
as §3

Assay [29] deals with SEM cells. Description: Inhibition of proteasome in human SEM cells assessed as increase in aggresome accumulation at 10 nM after 18 hrs by FACS analysis. Type of assay: cell-based. An outline of the steps: as §3

Each structure is given as a SMILES string. Active and inactive are the calls of the source. The rule behind the calls is not given here. Where a SMILES comes first, the peptide text is derived from it. The star is where a group is joined. Cbz = O=C(OCc1ccccc1)* A value given as a limit tells only on which side of the number the result lay.

Consider `O=C(CCCCCCNC(=O)c1cnc(N(c2ccccc2)c2ccccc2)nc1)NO` [RICOLINOSTAT], for which the inhibition entry in assay [1], in [2], in [3], in assay [4], in assay [5] and in assay [6] was “Active” in each case. For the same molecule, the inhibition entry in assay [20], in [21], in assay [22] and in [23] was “Active” each time. Also, the IC50 in [7] was more than 25 µM; in assay [8], more than 25 µM; in assay [9], more than 25 µM; with HL-60 it was 2.36 µM; in the assay on SEM cells [10] it was 1.61 µM; in the assay on KCL-22 [11], 3.75 µM. Moreover, the IC50 in the assay with SUP-B15 [12] was 3.54 µM; with KCL-22 [13] it was 3.38 µM; in assay [14], 1.97 µM; in assay [15], 0.29 µM; in assay [16], 0.58 µM; in assay [17], 4.45 µM. Moreover, the 50% inhibitory concentration (IC50) in assay [18] was 0.54 µM; in the assay with PBMC, less than 3.6 µM. In addition, in the assay on SEM cells [19], the result was Active.

Regarding `CC(C)C[C@@H](C=O)NC(=O)[C@H](CC(C)C)NC(=O)[C@H](CC(C)C)NC(=O)OCc1ccccc1` (Cbz-Leu-Leu-Leu-aldehyde), the inhibition entry with SEM cells [24] and in the assay with SEM cells [25] was “Active” in each case.

With `O=C(CCCCCCC(=O)Nc1ccccc1)NO` [VORINOSTAT], the IC50 in [7], in assay [8] and in assay [9] was more than 25 µM each time.

As for `CC(C)C[C@H](NC(=O)[C@H](Cc1ccccc1)NC(=O)c1cnccn1)B(O)O` [BORTEZOMIB], the inhibition entry in the assay listed under Homo sapiens, in the assay with SEM cells [26], with SUP-B15 [27], in the assay with SEM cells [28] and in the assay with SEM cells [29] was “Active” throughout. The IC50 in the assay with PBMC was less than 0.035 µM.
